Source: PubChem BioAssay
C2C12 statin – suppression of simvastatin myotoxicity; AID 602340; 330,000 tested, 0.78% active; rescue of ATP level, % at 7.49 µM; C2C12 myotubes + simvastatin, ATP luminescence, 48 h; scaled: DMSO 0, geranylgeraniol control 100;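 active = mean ATP rescue above about 67%, or every replicate alone reaching that limit, limit read from the data, passing the limit was not always enough; inconclusive = no clear call, values can overlap the other calls; inactive = mean under the limit and some replicate under it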;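 also: myotubes were challenged with 10 µM simvastatin during compound exposure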
DENV2 CPE – protects cells from dengue virus 2 cytopathic effect; 350,000 tested, 1.7% active; CPE inhibition, % at 9.99 µM; DENV2-infected cells, cytopathic effect rescue, plate reader; AID 651640; in the data active = CPE inhibition above about 20%, passing the limit was not always enough; inconclusive = no clear call, values can overlap the other calls; tested in BHK-21 cells;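 also: 0% = median of neutral control wells and 100% = median of positive control wells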
E-sel inducer – E-selectin induction on HUVECs. HUVEC E-selectin immunofluorescence imaging; normalized: neutral wells 0, TNF-alpha wells 100. activation, % at 7.58 µM. 260,000 tested, 0.37% active;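 active = mean E-selectin-positive cell signal at least 10% of the positive control, reached in at least 60% of replicates, without over 20% cell loss; inconclusive = no rule given, readout overlaps actives, possibly toxicity-flagged; inactive = the rest, including those meeting only one limit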
Target sequence (P16581 whole entry, looked up): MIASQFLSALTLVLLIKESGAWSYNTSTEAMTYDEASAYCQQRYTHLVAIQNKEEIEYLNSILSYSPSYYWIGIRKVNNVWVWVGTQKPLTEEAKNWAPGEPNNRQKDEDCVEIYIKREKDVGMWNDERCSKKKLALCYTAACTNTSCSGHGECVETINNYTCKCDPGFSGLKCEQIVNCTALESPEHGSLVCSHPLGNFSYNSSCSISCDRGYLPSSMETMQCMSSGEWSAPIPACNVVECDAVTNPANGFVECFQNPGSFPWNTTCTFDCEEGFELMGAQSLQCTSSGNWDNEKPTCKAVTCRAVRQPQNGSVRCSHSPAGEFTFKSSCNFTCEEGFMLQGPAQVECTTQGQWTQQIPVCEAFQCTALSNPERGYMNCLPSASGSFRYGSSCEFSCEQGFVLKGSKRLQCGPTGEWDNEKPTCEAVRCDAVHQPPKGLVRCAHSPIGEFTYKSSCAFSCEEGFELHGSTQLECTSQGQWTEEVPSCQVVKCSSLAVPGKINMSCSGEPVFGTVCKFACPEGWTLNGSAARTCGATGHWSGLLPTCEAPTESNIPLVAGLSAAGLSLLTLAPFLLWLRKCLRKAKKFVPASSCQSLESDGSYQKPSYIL
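Read-out basis: % PE-positive cells; Test system: HUVEC primary endothelial cells; Technique: immunofluorescence imaging; Dosing: single-point compound dose.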
Starred values were filed as active, the others as inactive; ? = inconclusive; . = not tested or not shown; ! = not active in a repeat. Shown are actives, neighbours in structure and some others; about 2.2% of the full set was active somewhere.

SMILES	C2C12 statin	DENV2 CPE	E-sel inducer
CN1CCN(C(=O)c2cc3c(c(-c4cccc(-c5cccc(C(=O)N(C)C)c5)c4)n2)[C@@H](CCO)N([S@](=O)C(C)(C)C)C3)CC1	1	2	0
C[C@@H]1CCCCO[C@H](CN(C)Cc2ccncc2)[C@@H](C)CN([C@@H](C)CO)C(=O)c2cc(NC(=O)NC3CCCCC3)ccc2O1	-3	75*	0
C[C@@H]1CN([C@H](C)CO)C(=O)c2cc(NC(=O)CCCN(C)C)ccc2O[C@@H](C)CCCCO[C@H]1CN(C)S(=O)(=O)c1ccc(F)cc1	.	17	0
CC(CCc1ccc(O)cc1)NC(c1ccccc1)c1ccc(Cl)cc1 (centres undefined)	20	55*	.
Cc1ccc(S(=O)(=O)N2CC[C@@H]3[C@H]2c2cc(-c4ccc(C#N)cc4)ccc2N[C@@H]3CO)cc1	-14	24*	-1
C[C@@H]1CN([C@H](C)CO)C(=O)c2cc(NC(=O)CCCN(C)C)ccc2O[C@@H]1CN(C)C(=O)NC1CCCCC1	-4	-1	0
CC(C)NC(=O)N[C@@H]1C=C[C@@H](CC(=O)NCCCN(C)C)O[C@@H]1CO	-10	8	0
O=C(c1cccnc1)N1CC2(C1)[C@@H](c1ccccc1)[C@@H](CO)N2C(=O)CC1CC1	.	30*	0
COCC(=O)N1CC2(C1)[C@@H](c1ccccc1)[C@@H](CO)N2C(=O)c1cccnc1	.	-9	0
C[C@@H]1CCCCO[C@H](CN(C)C(=O)Nc2ccc(F)cc2)[C@H](C)CN([C@@H](C)CO)C(=O)c2cc(NS(=O)(=O)c3cccs3)ccc2O1	21	1	0
O=C(NC[C@@H]1CC[C@@H]2[C@@H](CN2Cc2ccccc2F)O1)C1CC1	.	8	.
Cc1cccc(-n2nc3c(c2NC(=O)c2ccco2)CS(=O)C3)c1C (centres undefined)	.	14	1
Cc1noc(C)c1NC(=O)N(C)C[C@@H]1Oc2c(NC(=O)c3nc4ccccc4s3)cccc2C(=O)N([C@@H](C)CO)C[C@H]1C	28	1	0
CCCNC(=O)N1C[C@H]2[C@@H](c3ccccc31)[C@H](CO)N2C(=O)c1ccncc1	0	-8	1
CCCN(CC1CCCO1)C(=O)c1cc(COc2cccc(OC)c2)on1 (centres undefined)	.	-3	.
CCS(=O)(=O)c1ccc(-c2csc(-c3ccccc3Cl)n2)c(Cl)c1Cl	-4	.	.
O=C(O)CCCCCN1C(=O)/C(=C\c2ccc(-c3ccc(Cl)cc3)o2)SC1=S	133*	6	.
Cc1noc(C)c1NC(=O)Nc1ccc2c(c1)CC(=O)N([C@H](C)CO)C[C@H](C)[C@H](CN(C)C(=O)Nc1cccc3ccccc13)O2	13	63*	0
Cc1ccc(S(=O)(=O)N(C)C[C@@H]2Oc3ccc(NS(=O)(=O)c4ccc(Cl)cc4)cc3CC(=O)N([C@H](C)CO)C[C@@H]2C)cc1	10	7	3
CC(NC(=O)CSc1ncccn1)c1ccc2c(c1)OCO2 (centres undefined)	-4	4	0
CC(=O)N1C[C@H]2[C@@H](c3ccccc31)[C@H](CO)N2C(=O)CC1CC1	-5	-5	0
C[C@H]1CN([C@@H](C)CO)C(=O)c2cccc(NC(=O)Nc3ccc4c(c3)OCO4)c2O[C@@H]1CN(C)C(=O)Nc1ccccc1	-28	-1	0
CCSc1ccccc1C(=O)NCC1CCCO1 (centres undefined)	-3	.	.
Cc1noc(C)c1S(=O)(=O)N(C)C[C@@H]1Oc2ccc(NC(=O)Nc3ccc(C(F)(F)F)cc3)cc2CC(=O)N([C@@H](C)CO)C[C@H]1C	5	-2	0
CCCCNS(=O)(=O)c1ccc(OCC(=O)OC)cc1	.	0	.
SMILES	C2C12 statin	DENV2 CPE	E-sel inducer
COc1cccc(C(=O)Nc2ccc3c(c2)C(=O)N(C)[C@H]2CC[C@H](CC(=O)NCCCN4CCOCC4)O[C@@H]2CO3)c1	-14	-3	0
CCS(=O)(=O)N1CC(=O)N2[C@@H](CO)[C@H](c3ccc(C#Cc4ccc(F)cc4)cc3)[C@@H]2C1	.	-7	0
C[C@H]1CN([C@@H](C)CO)C(=O)c2cc(NS(=O)(=O)c3ccc(F)cc3)ccc2O[C@H]1CN(C)Cc1ccccc1	21	47*	0
C[C@@H]1CN([C@H](C)CO)C(=O)Cc2cc(NS(C)(=O)=O)ccc2O[C@@H]1CN(C)Cc1ccncc1	-6	?	7
COc1ccc(-c2nc3c(C)cc(Br)cn3c2Cc2ccccc2)cc1OC	15	-15	1
Cc1ccccc1S(=O)(=O)N1CC[C@@H]2[C@H]1c1cc(-c3ccc(C#N)cc3)ccc1N(C)[C@H]2CO	-16	27*	0
CCCNC(=O)N1C[C@@H]2[C@H](c3ccccc31)[C@H](CO)N2C(=O)c1ccncc1	-23	25*	0
CCC(=O)N1C[C@H](C)[C@@H](OC)CN(C)C(=O)c2ccc(NC(=O)CC(F)(F)F)cc2OC[C@H]1C	.	2	0
CO[C@H]1CN(C)C(=O)c2cc(NC(C)=O)ccc2OC[C@@H](C)N(Cc2nccs2)C[C@H]1C	14	5	0
O=C(C1CC1)N1CC(=O)N2[C@H](CO)[C@@H](c3ccc(-c4cccnc4)cc3)[C@H]2C1	.	1	0
COCC(=O)N(C)C[C@@H]1Oc2cc(-c3ccc(F)cc3)ccc2S(=O)(=O)N([C@H](C)CO)C[C@@H]1C	5	-3	0
Cc1ccc(S(=O)(=O)Nc2ccc3c(c2)CC(=O)N([C@@H](C)CO)C[C@@H](C)[C@H](CN(C)S(=O)(=O)c2ccc(C)cc2)O3)cc1	95*	-1	1
COc1ccc(OC)c(C2=NOC(C(=O)Nc3c(C)n(C)n(-c4ccccc4)c3=O)C2)c1 (centres undefined)	-2	81*	0
COc1ccc(S(=O)(=O)N(C)C[C@H]2OCCCC[C@@H](C)Oc3ccc(NC(=O)Nc4ccc(C(F)(F)F)cc4)cc3C(=O)N([C@H](C)CO)C[C@@H]2C)cc1	-80	-11	0
O=C(Nc1ccccc1Cl)c1cc(C2CCCCN2C(=O)OCCF)on1 (centres undefined)	8	-10	0
COc1ccc(-n2nc3cc(C)c(N)c(Br)c3n2)cc1	129*	.	.
CC(C)CC#Cc1cnc2c(c1)C(=O)N([C@H](C)CO)C[C@H](C)[C@@H](CN(C)C(=O)Cc1ccccc1)O2	77*	2	0
COc1ccccc1-c1ccc([C@@H]2[C@H]3CN(C(=O)c4ccncc4)CCCCN3[C@H]2CO)cc1	.	7	0
C[C@H]1CN([C@@H](C)CO)S(=O)(=O)c2ccc(C#CC3CC3)cc2O[C@@H]1CN(C)C(=O)Nc1cc(F)ccc1F	-14	.	0
CC(=O)Nc1ccc2c(c1)C(=O)N(C)[C@@H]1CC[C@H](CC(=O)NCc3ccc(F)cc3)O[C@@H]1CO2	-7	-2	0
C[C@@H]1CN([C@@H](C)CO)C(=O)c2cccc(NC(=O)Nc3ccc(F)cc3)c2O[C@@H]1CN(C)Cc1ccc(Oc2ccccc2)cc1	0	55*!	0
C[C@H]1CN([C@@H](C)CO)C(=O)Cc2cc(NC(=O)Nc3cccc4ccccc34)ccc2O[C@@H]1CN(C)C(=O)Nc1ccc(C(F)(F)F)cc1	-4	0	55*
COc1cccc(C(NC(C)=O)c2nc(/C=C/c3ccccc3)cs2)c1 (centres undefined)	0	30*	0
